High-throughput results deposited in PubChem by several laboratories.
TRPML3 ag = agonists of human TRPML3 channel. HEK293 TRPML3-YFP, Fluo-8 calcium fluorescence; 100% = the carbachol control signal. 220,000 tested, 0.29% active. AID 1448. activation, % at 3 µM;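 active means activation above its plate's cutoff, the mean activation of the plate's test wells plus 3 SD, cut at about 12% in these data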
Target sequence (Q8TDD5 whole entry, looked up): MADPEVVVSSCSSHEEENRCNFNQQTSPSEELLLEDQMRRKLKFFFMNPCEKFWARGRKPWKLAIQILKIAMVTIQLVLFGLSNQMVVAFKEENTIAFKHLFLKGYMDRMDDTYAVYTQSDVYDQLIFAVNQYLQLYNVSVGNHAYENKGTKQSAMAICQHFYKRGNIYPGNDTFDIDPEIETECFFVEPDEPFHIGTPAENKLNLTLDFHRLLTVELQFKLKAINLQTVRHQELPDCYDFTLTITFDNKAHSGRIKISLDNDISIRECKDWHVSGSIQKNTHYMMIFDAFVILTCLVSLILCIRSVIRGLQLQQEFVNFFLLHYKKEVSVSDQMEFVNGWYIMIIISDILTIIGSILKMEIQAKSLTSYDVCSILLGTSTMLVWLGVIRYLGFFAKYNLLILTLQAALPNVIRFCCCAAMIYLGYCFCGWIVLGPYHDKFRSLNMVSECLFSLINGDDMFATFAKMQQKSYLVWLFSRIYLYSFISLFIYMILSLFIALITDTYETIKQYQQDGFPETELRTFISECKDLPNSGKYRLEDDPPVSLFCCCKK
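system = HEK293 cells stably carrying human TRPML3-YFP | doses = one concentration, 3 µM nominal, 0.3% DMSO | timing = dye loading 1 h 37 °C then 30 min ambient, 125 s read | detection = Fluo-8 calcium dye fluorescence, ex 470-495, em 515-575 nm | benchmarks = high control carbachol 87 µM, low control DMSO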
CRFR2-BP ag = CRF-BP/CRF-R2 complex agonism; HEK293 CRF-R2/CRF-BP, calcium dye fluorescence (FLIPR); percent of saturating CRF peptide response; activation, % at 13.2 µM; 350,000 tested, 0.46% active; AID 588473;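 active means activation of at least 50%, plus an integration ratio under a set limit after plate pattern correction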
CRFBP-R2 block = CRF-BP/CRF-R2 complex antagonism; HEK293 CRF-R2/CRF-BP, CRF-induced calcium fluorescence; inhibition, % at 11.8 µM; 350,000 tested, 0.59% active;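 active means inhibition of the ligand-induced calcium signal above about 50% at the single tested concentration, limit read from the data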
GPR7 antag = blocks human GPR7 receptor signaling | GPR7-expressing cells, fluorescence antagonist assay | inhibition, % at 4.4 µM | 290,000 tested, 1.1% active; in the data active means inhibition above about 16%, passing the limit was not always enough;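 further: cells stimulated with the agonist NPW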
TRPN1 ag = activates the zebrafish TRPN1 channel. AID 1424. HEK293 zebrafish TRPN1-YFP, Fluo-8 calcium fluorescence; 100% = response to 87 µM carbachol. activation, % at 3 µM. 220,000 tested, 0.18% active;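 active means activation above its plate's cutoff, the mean activation of test wells on that plate plus 3 SD, cut at about 19% in these data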
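Material: zebrafish TRPN1-YFP in HEK293 cells; Doses: single test compound dose, 3 µM nominal, 0.3% DMSO; Timing: dye loading 1 h at 37 °C, then 30 min room temperature; Technique: intracellular calcium fluorescence with Fluo-8; Benchmarks: high carbachol 87 µM, low DMSO alone.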
GPR7 antag cf = confirmation of human GPR7 antagonists; shares compounds with GPR7 antag; GPR7-expressing cells, calcium fluorescence antagonist mode; inhibition, % at 4.4 µM; 2,400 tested, 52% active; AID 1952; in the data active means inhibition above about 24%;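 further: stimulated with the GPR7 agonist NPW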
MCHR1 antagonist = MCHR1 (human) antagonism in GPR7 counter-screen; shares compounds with GPR7 antag; MCHR1-expressing cells, fluorescence antagonist assay; inhibition, % at 4.4 µM; 2,400 tested, 62% active; in the data active means inhibition above about 22%
A number is an active result. Shown are actives, neighbours in structure and some others; about 2% of the full set was active somewhere.

C=CCc1cc(Cl)ccc1OCCOCCN(C)C was read as TRPML3 ag inactive, CRFR2-BP ag inactive, CRFBP-R2 block inactive, GPR7 antag 40, TRPN1 ag inactive, GPR7 antag cf inactive and MCHR1 antagonist inactive.
Screening NS(=O)(=O)c1ccc(NC(=O)COC(=O)c2ccc(S(=O)(=O)N3CCOCC3)cc2)cc1 returned CRFR2-BP ag inactive and CRFBP-R2 block inactive.
O=C(Nc1ccc(C(=O)N2CCCCC2)cc1)C1CCC1 was read as CRFR2-BP ag inactive and CRFBP-R2 block inactive.
`c1ccc2c(c1)nc(NCc1ccc3c(c1)OCO3)n2CCN1CCOCC1` gave TRPML3 ag inactive, CRFR2-BP ag inactive, CRFBP-R2 block inactive, GPR7 antag inactive and TRPN1 ag inactive.
`CC(=O)c1ccc(S(=O)(=O)N(C)CCCC(=O)N(C)Cc2c(F)cccc2Cl)cc1` gave CRFR2-BP ag inactive, CRFBP-R2 block inactive and GPR7 antag inactive.
For CN(C)CCCNS(=O)(=O)c1ccc(NC2CCCCCC2)c([N+](=O)[O-])c1 the results were CRFR2-BP ag inactive, CRFBP-R2 block inactive, GPR7 antag 23, GPR7 antag cf 48 and MCHR1 antagonist 51.
For N#C/C(=C\c1coc2ccccc2c1=O)C(N)=S the results were TRPML3 ag inactive, CRFR2-BP ag inactive, CRFBP-R2 block inactive, GPR7 antag inactive and TRPN1 ag inactive.
For O=C1Nc2cc(C(=O)NCCCN3CCOCC3)ccc2S/C1=C/c1ccccc1F the results were CRFR2-BP ag inactive, CRFBP-R2 block inactive, GPR7 antag 40, GPR7 antag cf 33 and MCHR1 antagonist 28.
`Cc1ccc(C(=O)COC(=O)[C@@H](NC(=O)c2ccco2)C(C)C)s1` gave CRFR2-BP ag inactive and CRFBP-R2 block inactive.
Screening COc1ccc(OCc2n(CC(=O)OC3CC(C)CCC3C(C)C)c3ccccc3[n+]2C)cc1 (configuration not stated) returned TRPML3 ag inactive, CRFR2-BP ag inactive, CRFBP-R2 block inactive, GPR7 antag 71, TRPN1 ag inactive, GPR7 antag cf 62 and MCHR1 antagonist 84.
`CCCNC(=O)c1nnsc1S(=O)c1ccc(Cl)cc1` (configuration not stated) gave TRPML3 ag inactive, CRFR2-BP ag inactive, CRFBP-R2 block inactive, GPR7 antag inactive and TRPN1 ag inactive.
Screening Cc1ccc(OCc2cc(C(=O)N3CCN(c4ccccc4)CC3)no2)cc1C returned CRFR2-BP ag inactive, CRFBP-R2 block inactive and GPR7 antag inactive.
`CCC(C)NCCOCCOc1ccc(Cl)cc1Br` (configuration not stated) gave TRPML3 ag inactive, CRFR2-BP ag inactive, CRFBP-R2 block inactive, GPR7 antag 46.5, TRPN1 ag inactive, GPR7 antag cf inactive and MCHR1 antagonist inactive.
Screening COc1ccc(C(CNC(=O)c2ccc3c(c2)C(=O)N(CCC(C)C)C3=O)N2CCOCC2)cc1 (configuration not stated) returned TRPML3 ag inactive, CRFR2-BP ag inactive, CRFBP-R2 block inactive, GPR7 antag 29, TRPN1 ag inactive, GPR7 antag cf inactive and MCHR1 antagonist inactive.
`Cc1ccc(C)c(NC(=O)CN(C)C(=O)c2ccc(S(=O)(=O)N3CCCCCC3)cc2)c1` gave CRFR2-BP ag inactive and CRFBP-R2 block inactive.
Screening O=C(Cc1ccc([N+](=O)[O-])cc1)Nc1ccc2c(c1)CCC2 returned CRFR2-BP ag inactive, CRFBP-R2 block inactive, GPR7 antag 22, GPR7 antag cf inactive and MCHR1 antagonist 27.
CCC(Cc1ccccc1)NS(=O)(=O)c1c(C)nc2scc(C)n2c1=O (configuration not stated) was read as CRFR2-BP ag inactive, CRFBP-R2 block inactive and GPR7 antag inactive.
Screening O=C(Nc1ccc(Cl)cc1)Nc1nc(-c2ccccc2O)cs1 returned TRPML3 ag inactive, CRFR2-BP ag inactive, CRFBP-R2 block inactive, GPR7 antag 31, TRPN1 ag inactive, GPR7 antag cf 67 and MCHR1 antagonist 62.
Screening Cc1cc(Cl)ccc1OCC(=O)N1CCCN(C(=O)COc2ccc(Cl)cc2C)CC1 returned TRPML3 ag inactive, CRFR2-BP ag inactive, CRFBP-R2 block inactive, GPR7 antag 27, TRPN1 ag inactive, GPR7 antag cf inactive and MCHR1 antagonist inactive.
Screening CC1CN(C(=O)c2ccc(NS(=O)(=O)c3ccc(C(C)(C)C)cc3)cc2)CC(C)O1 (configuration not stated) returned CRFR2-BP ag 57, CRFBP-R2 block inactive, GPR7 antag 33, GPR7 antag cf 32 and MCHR1 antagonist 42.
For COc1ccc(C(=O)NCCc2ccccc2)cc1[N+](=O)[O-] the results were CRFR2-BP ag inactive, CRFBP-R2 block inactive, GPR7 antag 31.1, GPR7 antag cf inactive and MCHR1 antagonist inactive.
For CCOC(=O)CSc1nnc(-c2ccc(S(=O)(=O)NCc3cccs3)cc2)o1 the results were TRPML3 ag inactive, CRFR2-BP ag inactive, CRFBP-R2 block inactive, GPR7 antag 40, TRPN1 ag inactive, GPR7 antag cf 38 and MCHR1 antagonist inactive.
`c1coc(-c2nnc(SCc3cn4ccccc4n3)o2)c1` gave TRPML3 ag inactive, CRFR2-BP ag inactive, CRFBP-R2 block inactive, GPR7 antag inactive and TRPN1 ag inactive.
`CN(C)CCNC(=O)c1ccc(Sc2ccc(Br)cc2)c([N+](=O)[O-])c1` gave TRPML3 ag inactive, CRFR2-BP ag inactive, CRFBP-R2 block inactive, GPR7 antag 23, TRPN1 ag inactive, GPR7 antag cf 37 and MCHR1 antagonist 42.
Screening CCCNC(=O)Cn1c(=O)/c(=C/c2ccc(-c3cccc([N+](=O)[O-])c3)o2)s/c1=C\C(=O)C(C)(C)C returned CRFR2-BP ag inactive and CRFBP-R2 block inactive.
Screening CN(c1ccccc1)P(=O)(N(C)c1ccccc1)N(C)c1ccccc1 returned TRPML3 ag inactive, CRFR2-BP ag inactive, CRFBP-R2 block inactive, GPR7 antag 28, TRPN1 ag inactive, GPR7 antag cf 34 and MCHR1 antagonist 37.
COc1cc(C2C(Oc3ccccc3C)C(=O)N2Cc2ccc(F)cc2)cc(OC)c1OC (configuration not stated) was read as TRPML3 ag inactive, CRFR2-BP ag inactive, CRFBP-R2 block inactive, GPR7 antag 22.8, TRPN1 ag inactive, GPR7 antag cf inactive and MCHR1 antagonist 22.7.
CN1C(=O)CSC1=Nc1ccc(F)cc1 was read as CRFR2-BP ag inactive, CRFBP-R2 block inactive and GPR7 antag inactive.
Screening CCOC(=O)N1CCN(C(=S)NC(C)(C)C)CC1 returned TRPML3 ag inactive, CRFR2-BP ag inactive, CRFBP-R2 block inactive, GPR7 antag 21, TRPN1 ag inactive, GPR7 antag cf inactive and MCHR1 antagonist inactive.
`CCOC(=O)c1c(C)n(-c2ccc(F)cc2)c2ccc(O)cc12` gave CRFR2-BP ag inactive, CRFBP-R2 block inactive, GPR7 antag 72, GPR7 antag cf inactive and MCHR1 antagonist inactive.
